Activity, fold change (FC) and IFN-alpha data for two molecules are collected here from ChEMBL document CHEMBL1154352, “Toll-like receptor 7 selective synthetic oligoribonucleotide agonists: synthesis and structure-activity relationship studies” (J Med Chem, 2009).

Molecules are shown by their SMILES. Calls of active or inactive are those of the source. The rule behind the calls is not given here.

In assay [1] the test system is PBMC. The assay is described as follows: Immunomodulatory activity in human PBMC assessed as induction of IL12 at 100 ug/ml after 24 hrs. It is filed as functional, cell-based. Put shortly: (§1)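 Human PBMCs plated at 5 × 10^6 cells/mL; compounds dissolved in PBS added at various concentrations, 37 °C for 24 h. Supernatant cytokines/chemokines quantified with human Luminex multiplex kit.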

Assay [2] concerns PBMC. The assay is described as follows: Immunomodulatory activity in human PBMC assessed as induction of TNFalpha at 100 ug/ml after 24 hrs. It is filed as functional, cell-based. The gist of the method:
as §1

Assay [3] has as its target T1, Toll-like receptor 9 (Mus musculus) (UniProt Q9EQU3).
T1 sequence (whole entry): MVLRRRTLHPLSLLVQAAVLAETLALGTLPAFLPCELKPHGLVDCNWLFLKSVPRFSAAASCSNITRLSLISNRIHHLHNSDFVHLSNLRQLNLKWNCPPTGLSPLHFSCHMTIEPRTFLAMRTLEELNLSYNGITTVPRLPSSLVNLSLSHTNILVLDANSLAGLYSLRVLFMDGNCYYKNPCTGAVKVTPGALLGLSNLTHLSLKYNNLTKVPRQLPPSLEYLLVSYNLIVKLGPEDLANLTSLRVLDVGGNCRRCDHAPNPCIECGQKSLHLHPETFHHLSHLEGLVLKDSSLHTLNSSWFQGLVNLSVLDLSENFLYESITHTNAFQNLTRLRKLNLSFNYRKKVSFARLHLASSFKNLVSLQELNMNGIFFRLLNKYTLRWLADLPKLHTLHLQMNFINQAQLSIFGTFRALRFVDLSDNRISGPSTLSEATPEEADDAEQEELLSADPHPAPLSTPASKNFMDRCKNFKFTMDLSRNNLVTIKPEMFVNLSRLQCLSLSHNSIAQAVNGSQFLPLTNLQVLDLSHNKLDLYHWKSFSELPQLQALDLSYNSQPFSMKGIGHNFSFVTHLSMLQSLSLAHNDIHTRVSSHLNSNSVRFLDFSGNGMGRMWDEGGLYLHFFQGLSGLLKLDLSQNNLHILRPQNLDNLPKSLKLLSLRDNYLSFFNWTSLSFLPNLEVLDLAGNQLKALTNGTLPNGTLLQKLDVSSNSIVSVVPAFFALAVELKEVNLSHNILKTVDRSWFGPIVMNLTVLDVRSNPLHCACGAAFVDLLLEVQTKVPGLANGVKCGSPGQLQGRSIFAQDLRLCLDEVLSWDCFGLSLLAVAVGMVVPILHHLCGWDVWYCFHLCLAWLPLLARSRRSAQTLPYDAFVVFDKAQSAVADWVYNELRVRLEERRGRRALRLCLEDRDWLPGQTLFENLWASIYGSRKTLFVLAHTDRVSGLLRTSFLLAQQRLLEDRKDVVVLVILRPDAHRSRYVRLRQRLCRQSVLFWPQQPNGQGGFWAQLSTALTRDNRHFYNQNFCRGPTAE
The assay is described as follows: Activation of mouse TLR9 expressed in HEK293 assessed as induction of NF-kappaB activity reporter gene assay. It is filed as cell-based. (Reporter assays use an easily measured gene product as a stand-in for the process of interest.)

In assay [4] the target is T2, Toll-like receptor 8 (Homo sapiens) (UniProt Q9NR97).
T2 sequence (whole entry): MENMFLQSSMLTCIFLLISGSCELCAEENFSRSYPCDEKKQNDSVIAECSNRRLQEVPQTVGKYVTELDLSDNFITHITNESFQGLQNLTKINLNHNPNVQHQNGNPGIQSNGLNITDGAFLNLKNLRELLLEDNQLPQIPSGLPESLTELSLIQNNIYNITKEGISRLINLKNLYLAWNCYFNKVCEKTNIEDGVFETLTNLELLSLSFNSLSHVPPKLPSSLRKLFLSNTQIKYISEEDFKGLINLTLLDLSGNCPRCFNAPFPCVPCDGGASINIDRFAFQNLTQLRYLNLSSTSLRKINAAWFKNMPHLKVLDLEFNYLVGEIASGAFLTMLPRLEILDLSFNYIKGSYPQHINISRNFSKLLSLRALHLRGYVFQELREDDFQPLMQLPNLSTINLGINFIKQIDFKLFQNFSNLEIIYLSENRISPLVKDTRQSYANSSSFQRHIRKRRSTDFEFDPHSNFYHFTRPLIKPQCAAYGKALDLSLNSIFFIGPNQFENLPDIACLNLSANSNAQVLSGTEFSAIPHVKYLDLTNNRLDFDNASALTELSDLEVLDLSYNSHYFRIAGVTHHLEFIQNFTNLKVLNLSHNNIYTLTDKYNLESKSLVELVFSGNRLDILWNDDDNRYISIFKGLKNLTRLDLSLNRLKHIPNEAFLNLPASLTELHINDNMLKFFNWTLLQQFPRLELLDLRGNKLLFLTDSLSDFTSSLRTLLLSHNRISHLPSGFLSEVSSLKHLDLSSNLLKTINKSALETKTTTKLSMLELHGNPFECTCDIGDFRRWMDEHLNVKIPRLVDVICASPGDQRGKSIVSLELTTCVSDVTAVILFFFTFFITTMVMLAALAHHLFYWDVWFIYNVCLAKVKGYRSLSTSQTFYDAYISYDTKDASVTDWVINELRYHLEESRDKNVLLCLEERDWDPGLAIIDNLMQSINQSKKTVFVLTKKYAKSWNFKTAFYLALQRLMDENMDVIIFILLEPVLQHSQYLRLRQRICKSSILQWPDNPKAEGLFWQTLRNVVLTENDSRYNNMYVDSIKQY
The experiment in a line: Activation of human TLR8 expressed in HEK293XL assessed as fold induction of NF-kappaB activity at 50 ug/ml after 18 hrs by reporter gene assay relative to control. The gist of the method:
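HEK293 cells stably expressing human TLR7 or TLR8, transiently transfected with SEAP reporter plasmid; medium replaced, SIMRA compounds added, 18 h incubation. Supernatant SEAP measured by QuantiBlue; expressed as fold increase in NF-κB activity over PBS control. Tabulated data at 50 μg/mL, representative of three independent experiments.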

In assay [5] the test system is PBMC. The assay is described as follows: Immunomodulatory activity in human PBMC assessed as induction of IFN-alpha at 100 ug/ml after 24 hrs.
Assay [6] has as its system Splenocyte. The assay is described as follows: Immunomodulatory activity in C57BL/6 mouse splenocytes bearing TLR7 receptor assessed as IL12 release at 100 ug/ml after 24 hrs by ELISA. The class given is functional, cell-based. The gist of the method: (§2)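 C57BL/6 splenocytes in RPMI 1640 with 10% FBS, penicillin/streptomycin, 2 mM L-glutamine, plated at 5 × 10^6 cells/mL; compounds in PBS added, 37 °C for 24 h. Supernatant IL-12 and IL-6 by ELISA; representative of three independent experiments.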
(An ELISA detects its analyte on a solid surface through an enzyme-linked reagent.)

In assay [7] the test system is Splenocyte. The experiment in a line: Immunomodulatory activity in C57BL/6 mouse splenocytes bearing TLR7 receptor assessed as IL6 release at 100 ug/ml after 24 hrs by ELISA. It is filed as functional, cell-based. Put shortly:
as §2

As to `Nc1ccn([C@@H]2O[C@H](COP(=O)(S)O[C@H]3[C@@H](O)[C@H](n4cnc5c(N)ncnc54)O[C@@H]3CO)[C@@H](OP(=O)(S)OC[C@H]3O[C@@H](n4ccc(=O)[nH]c4=O)[C@H](O)[C@@H]3OP(=O)(S)OC[C@H]3O[C@@H](n4ccc5c(=O)[nH]c(N)nc54)[C@H](O)[C@@H]3OP(=O)(S)OC[C@H]3O[C@@H](n4ccc(N)nc4=O)[C@H](O)[C@@H]3OP(=O)(S)OC[C@H]3O[C@@H](n4ccc5c(=O)[nH]c(N)nc54)[C@H](O)[C@@H]3OP(=O)(S)OC[C@H]3O[C@@H](n4cnc5c(N)ncnc54)[C@H](O)[C@@H]3OP(=O)(S)OC[C@H]3O[C@@H](n4ccc5c(=O)[nH]c(N)nc54)[C@H](O)[C@@H]3OP(=O)(S)OC[C@H]3O[C@@H](n4ccc(N)nc4=O)[C@H](O)[C@@H]3OP(=O)(S)OC[C@H]3O[C@@H](n4ccc(=O)[nH]c4=O)[C@H](O)[C@@H]3OP(=O)(S)OC[C@H]3O[C@@H](n4ccc(=O)[nH]c4=O)[C@H](O)[C@@H]3OP(=O)(S)OCC(O)COP(=O)(S)O[C@H]3[C@@H](O)[C@H](n4ccc(=O)[nH]c4=O)O[C@@H]3COP(=O)(S)O[C@H]3[C@@H](O)[C@H](n4ccc(=O)[nH]c4=O)O[C@@H]3COP(=O)(S)O[C@H]3[C@@H](O)[C@H](n4ccc(N)nc4=O)O[C@@H]3COP(=O)(S)O[C@H]3[C@@H](O)[C@H](n4ccc5c(=O)[nH]c(N)nc54)O[C@@H]3COP(=O)(S)O[C@H]3[C@@H](O)[C@H](n4cnc5c(N)ncnc54)O[C@@H]3COP(=O)(S)O[C@H]3[C@@H](O)[C@H](n4ccc5c(=O)[nH]c(N)nc54)O[C@@H]3COP(=O)(S)O[C@H]3[C@@H](O)[C@H](n4ccc(N)nc4=O)O[C@@H]3COP(=O)(S)O[C@H]3[C@@H](O)[C@H](n4ccc5c(=O)[nH]c(N)nc54)O[C@@H]3COP(=O)(S)O[C@H]3[C@@H](O)[C@H](n4ccc(=O)[nH]c4=O)O[C@@H]3COP(=O)(S)O[C@H]3[C@@H](O)[C@H](n4ccc(N)nc4=O)O[C@@H]3COP(=O)(S)O[C@H]3[C@@H](O)[C@H](n4cnc5c(N)ncnc54)O[C@@H]3CO)[C@H]2O)c(=O)n1` (some centres undefined), the Activity in assay [1] is 487 pg/mL; in assay [2], 43.5 pg/mL. Also, the outcome in assay [3] was inactive. For the same molecule, the fold change (FC) in assay [4] stood at 1.7. Further, in assay [5], the IFN-alpha is 131 pg/mL. Besides, the result in assay [6] and in assay [7] was Active.
In the case of `Nc1ccn([C@@H]2O[C@H](CO[C@H]3[C@@H](O)[C@H](n4cnc5c(N)ncnc54)O[C@@H]3COP(=O)(S)O[C@H]3[C@@H](O)[C@H](n4ccc5c(=O)[nH]c(N)nc54)O[C@@H]3COP(=O)(S)O[C@H]3[C@@H](O)[C@H](n4ccc(=O)[nH]c4=O)O[C@@H]3COP(=O)(S)O[C@H]3[C@@H](O)[C@H](n4cnc5c(N)ncnc54)O[C@@H]3COP(=O)(S)O[C@H]3[C@@H](O)[C@H](n4ccc5c(=O)[nH]c(N)nc54)O[C@@H]3COP(=O)(S)O[C@H]3[C@@H](O)[C@H](n4ccc(=O)[nH]c4=O)O[C@@H]3CO)[C@@H](OP(=O)(S)OC[C@H]3O[C@@H](n4ccc5c(=O)[nH]c(N)nc54)[C@H](O)[C@@H]3OP(=O)(S)OC[C@H]3O[C@@H](n4cnc5c(N)ncnc54)[C@H](O)[C@@H]3OP(=O)(S)OC[C@H]3O[C@@H](n4ccc(=O)[nH]c4=O)[C@H](O)[C@@H]3OP(=O)(S)OC[C@H]3O[C@@H](n4ccc(=O)[nH]c4=O)[C@H](O)[C@@H]3OP(=O)(S)OCC(O)COP(=O)(S)O[C@H]3[C@@H](O)[C@H](n4ccc(=O)[nH]c4=O)O[C@@H]3COP(=O)(S)O[C@H]3[C@@H](O)[C@H](n4ccc(=O)[nH]c4=O)O[C@@H]3COP(=O)(S)O[C@H]3[C@@H](O)[C@H](n4cnc5c(N)ncnc54)O[C@@H]3COP(=O)(S)O[C@H]3[C@@H](O)[C@H](n4ccc5c(=O)[nH]c(N)nc54)O[C@@H]3COP(=O)(S)O[C@H]3[C@@H](O)[C@H](n4ccc(N)nc4=O)O[C@@H]3CO[C@H]3[C@@H](O)[C@H](n4cnc5c(N)ncnc54)O[C@@H]3COP(=O)(S)O[C@H]3[C@@H](O)[C@H](n4ccc5c(=O)[nH]c(N)nc54)O[C@@H]3COP(=O)(S)O[C@H]3[C@@H](O)[C@H](n4ccc(=O)[nH]c4=O)O[C@@H]3COP(=O)(S)O[C@H]3[C@@H](O)[C@H](n4cnc5c(N)ncnc54)O[C@@H]3COP(=O)(S)O[C@H]3[C@@H](O)[C@H](n4ccc5c(=O)[nH]c(N)nc54)O[C@@H]3COP(=O)(S)O[C@H]3[C@@H](O)[C@H](n4ccc(=O)[nH]c4=O)O[C@@H]3CO)[C@H]2O)c(=O)n1` (some centres undefined), the Activity is 102 pg/mL in assay [1] and 0 pg/mL in assay [2]. The result in assay [3] was inactive. In addition, the fold change (FC) in assay [4] was 1.6. The IFN-alpha in assay [5] was 183 pg/mL. Also, the outcome in assay [6] and in assay [7] was Active.
